# Experimental data collected from several papers.
# Protocols differ between the studies behind these lines.
Compound,target or system,test,test system,setting,measurement,value
NNC(=O)c1ccncc1,Mycobacterium tuberculosis variant bovis BCG,microbial growth,BCG,,MIC90,0.24 µg/mL
[H]/N=C(/N)N[C@H]1[C@H](O)[C@@H](O)[C@H](O[C@@H]2O[C@@H](C)[C@](O)(C=O)[C@H]2O[C@@H]2O[C@@H](CO)[C@H](O)[C@@H](O)[C@@H]2NC)[C@@H](N/C(N)=N\[H])[C@@H]1O,Klebsiella pneumoniae,"microbial growth, broth dilution",ATCC43816,,MIC,2 µg/mL
N.N.[Cl][Pt][Cl],CA46,"cell growth or viability, ATP luminescence",,"10 µM, 72 h",inhibition,95%
c1ccc([Se][Au]=[c]2n(C3CCCCC3)ccn2C2CCCCC2)cc1,HT-29,"cell growth or viability, crystal violet",,,IC50,1.1 µM
N#Cc1nc[n]([Au][PH](c2ccccc2)(c2ccccc2)c2ccccc2)c1C#N,IMR-90,"cell growth or viability, MTT",,48 h,IC50,64 µM
C[C@H]1COc2c(N3CCN(C)CC3)c(F)cc3c(=O)c(C(=O)O)cn1c23,Klebsiella pneumoniae,microbial growth,ATCCBAA1705,drug-resistant strain,MIC,> 8 µg/mL
NCC[C@H](O)C(=O)N[C@@H]1C[C@H](N)[C@@H](O[C@H]2O[C@H](CN)[C@@H](O)[C@H](O)[C@H]2O)[C@H](O)[C@H]1O[C@H]1O[C@H](CO)[C@@H](O)[C@H](N)[C@H]1O,Mycobacterium tuberculosis variant bovis BCG,microbial growth,BCG,,MIC50,0.32 µg/mL
C[C@@H](O)[C@H]1C(=O)N2C(C(=O)O)=C(S[C@@H]3CN[C@H](C(=O)N(C)C)C3)[C@H](C)[C@H]12,Klebsiella pneumoniae,microbial growth,ATCCBAA1705,drug-resistant strain,MIC,> 8 µg/mL
Clc1nc[n]([Au][PH](c2ccccc2)(c2ccccc2)c2ccccc2)c1Cl,IMR-90,"cell growth or viability, MTT",,48 h,IC50,54.9 µM
